EBI2 antag: antagonists of human EBI2 receptor; P32249; EBI2 beta-arrestin recruitment, luminescence, 7a,25-OHC stimulated; inhibition, % at 5 µM; hit rate 0.81% among 360,000; AID 651636; in the data active = inhibition above about 38%;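 note: enzyme fragment complementation signal reports receptor beta-arrestin coupling in cells; 0% = agonist plus DMSO wells and 100% = wells without agonist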
CXCR6 inh: inhibitors of human CXCR6 receptor; O00574; hit rate 0.36% among 360,000; inhibition, % at 20 µM; CHO-K1 PathHunter CXCR6 beta-arrestin, luminescence; in the data active = inhibition above about 34%, passing the limit was not always enough;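 note: antagonist mode with CXCL16 agonist at 10 nM final; 0% = 10 nM CXCL16 with DMSO and 100% = unstimulated wells without agonist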
APJ agonist: APJ receptor agonism | P35414 | CHO-K1 APJ PathHunter beta-arrestin, luminescence; 0% DMSO wells, 100% apelin | activation, % at 20 µM | hit rate 0.11% among 330,000 | AID 2520;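 active = activation more than six SD over the plate average, tested at 20 µM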;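 note: 0% = DMSO alone and 100% = apelin-13 at 10 nM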
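Incubation: overnight seeding, 90 min compound at 25 °C, 1 h detection; test system: PathHunter CHO-K1 APJ (AGTRL-1) beta-arrestin reporter cells; amount: 1000 cells/well; doses: one dose, 20 µM compound, 1% DMSO; measured by: beta-gal luminescence; measure: agonist-driven arrestin binding to APJ; benchmarks: negative DMSO alone, positive Apelin-13 at 10 nM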
Beta2AR agonist: activates human beta-2 adrenergic receptor causing internalization | P07550 | Am2.2-beta2AR cells, FAP receptor internalization, flow cytometry | response, % (test concentration not listed) | hit rate 0.43% among 340,000 | AID 504454;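 active = response above a set limit, near 3 SD of response in nonfluorescent compounds, cut at about 42% in these data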
APJ antag: antagonists of human APJ apelin receptor | CHO-K1 APJ beta-arrestin complementation, luminescence | inhibition, % at 20 µM | P35414 | hit rate 0.32% among 330,000;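 active = inhibition above about 40% at 20 µM, limit read from the data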;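 note: cells challenged with 10 nM apelin-13 agonist together with compound; plate controls were apelin-13 plus DMSO wells for no effect and DMSO wells lacking apelin-13 for full effect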
CCR6 antag: antagonists of human CCR6 receptor. hit rate 0.49% among 340,000. P51684. CHO-K1 CCR6 PathHunter beta-arrestin, luminescence, CCL20-stimulated. inhibition, % at 20 µM;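 active = compounds whose inhibition of the agonist-driven luminescence signal at 20 µM reaches about 50%, limit read from the data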;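 note: cells stimulated with CCL20 at 14 nM final; plate controls were DMSO with CCL20 for no effect and DMSO without agonist for full effect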
Target sequence (P51684 whole entry, looked up): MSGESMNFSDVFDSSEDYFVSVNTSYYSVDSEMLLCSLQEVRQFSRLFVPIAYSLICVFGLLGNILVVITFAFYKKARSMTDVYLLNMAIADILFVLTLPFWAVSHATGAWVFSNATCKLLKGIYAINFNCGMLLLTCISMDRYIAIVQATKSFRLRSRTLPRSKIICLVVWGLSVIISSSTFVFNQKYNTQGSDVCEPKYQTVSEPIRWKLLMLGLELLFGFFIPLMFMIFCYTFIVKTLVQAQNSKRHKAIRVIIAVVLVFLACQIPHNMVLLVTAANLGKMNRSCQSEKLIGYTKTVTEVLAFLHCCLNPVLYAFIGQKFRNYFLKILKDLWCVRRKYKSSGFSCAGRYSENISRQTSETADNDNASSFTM
An asterisk follows results filed as active; · = not tested or not shown; ! = a repeat was not active. Hits are enriched below; roughly 1.8% of the tested compounds scored in any of these assays.

SMILES | EBI2 antag | CXCR6 inh | APJ agonist | Beta2AR agonist | APJ antag | CCR6 antag
CSc1cc(-c2ccc(Cl)cc2)c(C(=O)N2CCCC2)s1 | 19 | 10 | -7 | -17 | -20 | 33
CCN(CC)c1ccc(/C=N/N=C(c2ccccc2)c2ccccc2)c(O)c1 | 66* | 2 | -1 | 4 | 5 | 21
O=C(Cn1c(N2CCN(c3ccccc3)CC2)nc2ccccc21)c1ccccc1 | 10 | 26 | -1 | -2 | 23 | 50*
C=CC[C@@H](CC(=O)N(CCO)Cc1ccccc1)C(=O)N[C@H](COC(=O)[C@@H](CC=C)CC(=O)OC(C)(C)C)C(C)(C)C | -5 | 12 | -8 | 6 | 14 | -1
O=C(O)CCCN1C(=O)/C(=C/c2ccc(-c3nc4ccccc4s3)o2)SC1=S | 53* | 32 | -5 | 35 | 10 | 35
COc1ccc(C)cc1NC(=O)NNC(=O)C(C)Oc1ccc(F)cc1Cl (configuration not stated) | -3 | -10 | 2 | -6 | 6 | 11
Cc1ccc(NC(=O)CN(C)C(=O)COc2ccc(Br)cc2)cc1 | 26 | 1 | · | · | · | ·
CCOC(=O)C(=O)Nc1cccc(C(=O)OCC)c1 | 3 | -5 | -3 | 64* | 13 | 3
CCCCN(C)c1c(C)nc2ccc(C(=O)N(CC)CCN(C)C)cn12 | -3 | 4 | · | · | · | ·
O=S(=O)(Cc1ccccc1)N(O)c1ccccc1 | 7 | 9 | -2 | 77* | 6 | 9
Cc1cc(=O)n2nc(N3CCCC(C(=O)Nc4cccc(C)c4C)C3)sc2n1 (configuration not stated) | -6 | 0 | · | · | · | ·
COc1ccnc(CSC(N)=Nc2cccc(C(F)(F)F)c2)c1 | -6 | 28 | · | 11 | · | 53*
CCOC(=O)Cc1csc(Nc2c(C)n(C)n(-c3ccccc3)c2=O)n1 | -9 | 9 | 1 | 10 | 11 | 69*
CCn1cc(C(=O)NCCCO)c(=O)c2cc(F)c(N3CCN(C)CC3)cc21 | 4 | 6 | -1 | -6 | 13 | 9
O=C(N/C(=C\c1ccco1)C(=O)N1CCOCC1)c1ccccc1Cl | 1 | -4 | -3 | 8 | 17 | 9
Cc1nc(-[n+]2nc(-c3ccncc3)nn2-c2ccccc2)sc1C | -4 | -14 | · | · | · | ·
CCOc1ccc(-n2c(C)cc(C(=O)CCl)c2C)cc1 | -7 | -17 | -1 | 46* | 1 | 3
COc1ccc(CNC(=O)C2CCN(C(=O)c3cccc(Cl)c3)CC2)cc1 | 8 | 4 | 2 | -1 | 4 | 2
CC1CCCCC12NC(=O)N(CC(=O)Nc1cccnc1)C2=O (configuration not stated) | -7 | 4 | · | · | · | ·
CCOc1ccc(C(=O)Nc2nnc(NC(=S)Nc3ccccc3)s2)cc1 | 4 | 7 | -4 | 103* | 30 | 19
COCCNc1nc(NCCNC(C)=O)c2sc(-c3ccccc3)cc2n1 | -4 | -2 | · | · | · | ·
CC(=O)SC(C[N+](=O)[O-])c1cn(C(C)=O)c2ccccc12 (configuration not stated) | -7 | 55* | -7 | 49* | -1 | 76*
CCCCCCn1cc(CN2CC(N3CCN(C4CCN(C)CC4)CC3)CS2(=O)=O)nn1 (configuration not stated) | -6 | -7 | · | · | · | ·
COc1cccc(N2CC(C(=O)N3CCC4(CC3)CC(=O)c3ccccc3O4)CC2=O)c1 (configuration not stated) | 40 | -8 | -4 | -1 | 12 | 5
CC(C)c1nc2oc3c(NCC4CCCO4)ncnc3c2c2c1CCC2 (configuration not stated) | 2 | -1 | -3 | 9 | 8 | 12
SMILES | EBI2 antag | CXCR6 inh | APJ agonist | Beta2AR agonist | APJ antag | CCR6 antag
O=C(Nc1cccc(C(F)(F)F)c1)Oc1ccc(Cl)c2cccnc12 | 5 | 60* | · | 10 | · | 77*
CC(C)c1ccc(/C=C(\c2nc3ccccc3[nH]2)S(=O)(=O)c2ccccc2)cc1 | 14 | 9 | -1 | 42* | 9 | 22
COc1ccc(-c2csc(N3C(=N)SCC3=O)n2)cc1 | -4 | 29 | -6 | 23 | 19 | 56*
CN(C)CCCn1c(=S)[nH]c2ccccc2c1=O | -6 | -5 | -1 | -16 | 2 | 16
CN(C)S(=O)(=O)c1ccc(C(=O)Nc2nc(-c3cccs3)cs2)cc1 | 77* | 2 | 0 | 9 | 1 | 10
Cc1c(N=NC2=C(O)CC(C)(C)CC2=O)c(=O)n(-c2ccccc2)n1C | -3 | 61* | -4 | 7 | 16 | ·
Cc1ccc(OCCN2C(=O)C(=O)c3cc(C)ccc32)cc1 | 16 | 21 | -5 | 36 | 18 | 52*
COc1cc(SSc2cc(OC)cc([N+](=O)[O-])c2N)c(N)c([N+](=O)[O-])c1 | 41 | 30 | 0 | 1 | -17 | 54*
O=C1NC[C@@H](CCCCN2CCN(Cc3ccccc3)C(=O)C2=O)N(Cc2ccccc2)C1=O | -2 | 2 | · | · | · | ·
CN(C)C(CNc1ccc(C(F)(F)F)cn1)c1ccccc1 (configuration not stated) | -9 | 1 | -2 | 1 | -10 | 63*
O=C1C=CC(=O)N1c1ccc(O)cc1 | 8 | 14 | -5 | 8 | -3 | 81*
Cc1ccc(/C=N/NC(=O)CNC(=O)COc2ccccc2)cc1 | 27 | 4 | -5 | -19 | 1 | -3
COc1cc(CNc2ncnc3c2ncn3[C@H]2CN(Cc3ccc4c(c3)OCO4)C[C@@H](CO)O2)cc(OC)c1OC | -8 | -3 | · | · | · | ·
O=C(O)c1cc([N+](=O)[O-])c(Sc2nc3ccccc3[nH]2)c([N+](=O)[O-])c1 | -6 | 6 | 2 | -1 | -5 | 10
CC(=O)C1CCC2C3CCC4=CC(=O)CCC4(C)C3(Br)C(=O)CC12C (configuration not stated) | -14 | -13 | · | 56* | · | -2
O=C(NCc1ccc(C(F)(F)F)cc1)C12CN(Cc3ccccc3)CC1C(c1cccc([N+](=O)[O-])c1)=NO2 (configuration not stated) | 11 | 6 | 6 | 0 | 8 | 16
Cc1ccccc1C(=O)N1CCC(C(=O)OCc2ccccc2Cl)CC1 | -9 | -1 | -3 | -3 | 17 | 1
O=C(Cc1ccccc1)NC(=S)Nc1ccc2oc(-c3ccccc3)nc2c1 | · | · | -1 | · | 4 | ·
CS(=O)(=O)c1ccc(S(=O)CC(=O)OCc2ccccc2)c([N+](=O)[O-])c1 (configuration not stated) | 41* | 52* | · | 44* | · | ·
CCOC(=O)N1CCN(C(=O)C[C@@H]2C[C@@]3(C(=O)OC)CCCCC=C3N(Cc3ccccc3)C2=O)CC1 | -2 | -4 | · | · | · | ·
Cc1cc(C)cc(N2C(=O)C=CC2=O)c1 | 6 | 95* | · | 16 | · | ·
